The values that follow come from PubChem BioAssay AID623874 (Vanderbilt Specialized Chemistry Center, 2012).

The target of this assay is Metabotropic glutamate receptor 1 (Rattus norvegicus) (UniProt P23385). Briefly: rat mGlu1 modulation, glutamate curve fold shift, SAR follow-up, selectivity assay for mGlu4 PAM lead optimization, cell-based, calcium flux (AID 623874). The following applies: rat mGlu1 cells, Fluo-4 calcium flux, glutamate CRC shift; at 10 µM. In a few lines:
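Doses: One dose, 10 µM final | Assay system: Fluo-4-loaded cells | Measured by: Fluo-4 calcium fluorescence | Medium: HEPES-buffered HBSS plus probenecid, pH 7.3 | Also added: Glutamate agonist | Timing: About 2.5 min compound pre-incubation before glutamate addition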
A general note: Calcium flux is commonly read through the fluorescence of an indicator in the cells.

Calls of active or inactive are those of the source.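 The calls were made as follows: active = glutamate fold shift at least 2 as enhancer or at most 0.5 as blocker, actives on both sides; inactive = the rest.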

Sequence of Metabotropic glutamate receptor 1 (Rattus norvegicus) (P23385 whole entry, looked up): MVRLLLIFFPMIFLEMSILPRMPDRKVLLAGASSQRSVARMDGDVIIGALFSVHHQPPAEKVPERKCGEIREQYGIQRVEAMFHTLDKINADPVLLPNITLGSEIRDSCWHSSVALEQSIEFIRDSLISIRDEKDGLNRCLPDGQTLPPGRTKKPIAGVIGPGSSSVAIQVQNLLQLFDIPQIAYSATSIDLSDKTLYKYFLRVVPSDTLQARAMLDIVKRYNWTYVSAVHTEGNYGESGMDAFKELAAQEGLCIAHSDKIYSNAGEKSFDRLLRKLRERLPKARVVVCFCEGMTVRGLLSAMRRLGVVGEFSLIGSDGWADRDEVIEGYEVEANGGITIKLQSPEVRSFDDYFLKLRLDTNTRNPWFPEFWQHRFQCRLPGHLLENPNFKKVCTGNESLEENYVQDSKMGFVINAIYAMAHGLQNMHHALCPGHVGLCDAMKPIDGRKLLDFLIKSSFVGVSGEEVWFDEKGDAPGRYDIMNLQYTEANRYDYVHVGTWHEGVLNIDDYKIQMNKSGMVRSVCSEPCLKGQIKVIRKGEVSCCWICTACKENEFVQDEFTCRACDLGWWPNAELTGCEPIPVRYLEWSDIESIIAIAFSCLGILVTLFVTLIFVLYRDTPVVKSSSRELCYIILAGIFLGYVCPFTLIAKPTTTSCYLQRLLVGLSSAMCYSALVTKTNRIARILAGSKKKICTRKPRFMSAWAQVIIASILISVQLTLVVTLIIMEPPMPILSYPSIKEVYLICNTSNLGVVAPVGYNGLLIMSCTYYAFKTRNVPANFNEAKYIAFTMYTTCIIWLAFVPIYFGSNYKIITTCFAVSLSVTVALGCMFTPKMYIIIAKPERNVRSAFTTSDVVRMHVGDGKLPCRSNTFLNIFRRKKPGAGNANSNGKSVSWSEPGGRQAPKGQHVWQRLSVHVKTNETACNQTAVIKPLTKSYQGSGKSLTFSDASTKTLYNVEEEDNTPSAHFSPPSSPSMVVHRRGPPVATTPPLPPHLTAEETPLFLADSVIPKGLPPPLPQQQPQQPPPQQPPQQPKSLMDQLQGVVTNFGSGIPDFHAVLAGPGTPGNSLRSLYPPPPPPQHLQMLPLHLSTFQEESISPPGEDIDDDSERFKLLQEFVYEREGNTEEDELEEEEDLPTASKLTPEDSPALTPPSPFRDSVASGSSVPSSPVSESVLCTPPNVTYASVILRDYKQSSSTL

In the case of `O=C(Nc1cccc(Cl)c1)c1ccccn1`, the fold shift is 1.17 (inactive).
